Measurements published in ChEMBL document CHEMBL4308845, “Allosteric Activation of Striatal-Enriched Protein Tyrosine Phosphatase (STEP, PTPN5) by a Fragment-like Molecule” (J Med Chem, 2019).
Activity calls are given as the source filed them. The rule behind the calls is not given here.

Legend:
[1] = biological target: T1, Tyrosine-protein phosphatase non-receptor type 2 (Homo sapiens) (UniProt P17706); assay: Activation of human TCPTP (2 to 345 residues) at 500 uM using biotin-Ahx-EDT-pY-Y-RKG-amide as substrate measured after 2 hrs by AlphaLISA assay
T1 sequence (whole entry): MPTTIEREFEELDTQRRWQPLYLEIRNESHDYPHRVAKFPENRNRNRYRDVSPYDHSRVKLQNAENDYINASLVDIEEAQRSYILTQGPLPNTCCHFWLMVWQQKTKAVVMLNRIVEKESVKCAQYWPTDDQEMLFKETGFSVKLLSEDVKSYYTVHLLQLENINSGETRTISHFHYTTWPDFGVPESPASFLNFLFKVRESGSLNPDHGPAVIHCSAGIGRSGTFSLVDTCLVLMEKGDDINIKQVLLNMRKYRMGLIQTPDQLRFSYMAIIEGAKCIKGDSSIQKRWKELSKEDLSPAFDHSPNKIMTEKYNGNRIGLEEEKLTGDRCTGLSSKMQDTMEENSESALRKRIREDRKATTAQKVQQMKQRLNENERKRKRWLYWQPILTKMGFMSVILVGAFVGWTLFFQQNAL
Summary of the method: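 In-house TC-PTP (2−345) at 500 pM final, preincubated 10 min at 24 °C with compound (up to 500 μM), then EDT-pY-Y-RKG-amide substrate (1.4 μM final); 1.5 h at 24 °C, stopped with 200 μM orthovanadate. Competition AlphaScreen with biotin-Ahx-EDT-pY-Y-RKG-amide (2.5 nM) and antibody 4G10 (500 pM), 2 h at 24 °C. Quantified from on-plate standard curve.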

[2] = biological target: T2, Tyrosine-protein phosphatase non-receptor type 5 (Mus musculus) (UniProt P54830); assay: Activation of mouse STEP PTP domain (244 to 539 residues) expressed in Escherichia coli BL21(DE3) at 500 uM using biotin-pFyn peptide substrate after 60 mins by AlphaLISA assay
T2 sequence (whole entry): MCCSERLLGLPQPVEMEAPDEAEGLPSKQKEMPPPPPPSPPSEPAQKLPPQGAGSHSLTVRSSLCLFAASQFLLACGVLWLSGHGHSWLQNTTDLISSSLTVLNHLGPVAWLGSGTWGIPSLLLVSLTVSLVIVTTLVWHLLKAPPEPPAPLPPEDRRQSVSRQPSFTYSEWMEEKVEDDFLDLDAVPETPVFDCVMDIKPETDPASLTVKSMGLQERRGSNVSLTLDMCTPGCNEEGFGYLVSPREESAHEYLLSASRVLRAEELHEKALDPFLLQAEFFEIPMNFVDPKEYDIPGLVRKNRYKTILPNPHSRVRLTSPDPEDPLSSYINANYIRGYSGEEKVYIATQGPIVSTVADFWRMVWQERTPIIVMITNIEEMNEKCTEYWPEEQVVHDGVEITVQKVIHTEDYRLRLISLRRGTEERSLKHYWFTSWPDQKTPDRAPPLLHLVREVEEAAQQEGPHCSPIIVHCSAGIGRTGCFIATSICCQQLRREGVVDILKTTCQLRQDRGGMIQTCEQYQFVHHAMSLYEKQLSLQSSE

[3] = biological target: T3, Tyrosine-protein phosphatase non-receptor type 1 (Homo sapiens) (UniProt P18031); assay: Activation of human PTP1B (1 to 405 residues) at 500 uM preincubated for 10 mins followed by EDT-pY-Y-RKG-amide substrate addition and measured after 1.5 hrs by AlphaLISA assay
T3 sequence (whole entry): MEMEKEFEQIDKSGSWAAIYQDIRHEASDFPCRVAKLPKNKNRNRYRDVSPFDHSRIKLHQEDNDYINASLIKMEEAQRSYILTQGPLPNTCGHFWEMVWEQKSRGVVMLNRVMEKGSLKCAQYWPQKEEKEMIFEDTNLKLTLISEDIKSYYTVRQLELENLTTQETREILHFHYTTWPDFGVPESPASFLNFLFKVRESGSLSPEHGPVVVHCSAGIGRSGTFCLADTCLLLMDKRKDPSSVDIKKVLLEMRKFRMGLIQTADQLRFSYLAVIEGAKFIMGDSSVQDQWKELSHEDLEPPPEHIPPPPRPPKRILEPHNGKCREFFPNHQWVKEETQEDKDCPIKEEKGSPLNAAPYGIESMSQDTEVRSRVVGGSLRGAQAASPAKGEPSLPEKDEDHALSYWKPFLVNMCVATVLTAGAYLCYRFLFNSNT
Summary of the method: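 In-house PTP1B (1−405) at 500 pM final, preincubated 10 min at 24 °C with compound (up to 500 μM), then EDT-pY-Y-RKG-amide (1.4 μM final) or pFYN (20 μM final) added; 1.5 h at 24 °C, humidified. Stopped with 200 μM orthovanadate. Competition AlphaScreen using biotin-Ahx-EDT-pY-Y-RKG-amide (2.5 nM), anti-pTyr antibody 4G10 (500 pM), beads (5 μg/mL each), 2 h at 24 °C. Read against on-plate substrate standard curve.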

[4] = biological target: T4, Tyrosine-protein phosphatase non-receptor type 5 (Homo sapiens) (UniProt P54829); assay: Activation of human STEP PTP domain (281 to 563 residues) expressed in Escherichia coli BL21(DE3) assessed as ratio of Kcat to Km at 500 uM using pFyn peptide substrate after 60 mins by RapidFire MS/MS assay (reference value: 400 +/- 20 /M/s)
T4 sequence (whole entry): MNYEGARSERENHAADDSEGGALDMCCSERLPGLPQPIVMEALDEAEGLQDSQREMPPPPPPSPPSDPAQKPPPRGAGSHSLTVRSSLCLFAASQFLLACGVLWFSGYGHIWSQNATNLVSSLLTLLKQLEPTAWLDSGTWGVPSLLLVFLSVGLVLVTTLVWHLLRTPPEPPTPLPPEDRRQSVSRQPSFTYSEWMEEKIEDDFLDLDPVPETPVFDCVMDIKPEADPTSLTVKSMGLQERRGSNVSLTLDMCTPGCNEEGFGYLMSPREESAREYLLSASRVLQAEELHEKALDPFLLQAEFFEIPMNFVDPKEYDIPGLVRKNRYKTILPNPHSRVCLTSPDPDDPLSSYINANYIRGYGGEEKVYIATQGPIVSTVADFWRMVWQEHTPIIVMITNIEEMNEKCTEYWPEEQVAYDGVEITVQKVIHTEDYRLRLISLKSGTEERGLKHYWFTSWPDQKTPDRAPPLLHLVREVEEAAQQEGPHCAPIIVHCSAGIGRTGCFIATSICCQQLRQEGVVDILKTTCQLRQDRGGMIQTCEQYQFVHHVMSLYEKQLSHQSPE

[5] = species: Homo sapiens; assay: Activation of human STEP46 (197 to 565 residues) expressed in Escherichia coli BL21(DE3) at 1000 uM preincubated for 10 mins followed by DiFMUP substrate addition and measured at 1 min time interval for 30 mins by fluorescence assay relative to control
Summary of the method: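 STEP46 preincubated 10 min at room temperature with compound; reaction started with DiFMUP. Final: 100 nM STEP46, 1 μM DiFMUP, 50 mM HEPES, 0.02% Brij 35, 1 mM DTT, 5% DMSO. Fluorescence (ex 340/em 460 nm) every 1 min for 30 min at 37 °C; no-enzyme background subtracted. Linear slope expressed relative to enzyme without compound (100%).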

For `N=C(N)Nc1cc(C2CCNCC2)cc(C(F)(F)F)c1`, the Activity [1] was “inactive”, the Activity [2] was “Active” and the Activity [3] was “inactive”. The Ratio [4] was 650 M⁻¹ s⁻¹ and the Activity [5] was 48%.
